Measurements as given in ChEMBL document CHEMBL1240425, “Design and synthesis of chloroquine analogs with anti-breast cancer property” (Eur J Med Chem, 2010).

Key:
MDA-MB-231 [1] = assay: Antiproliferative activity against human p53, pRB mutant and estrogen receptor deficient MDA-MB-231 cells after 48 hrs by SRB assay; assay type: functional; settings: MDA-MB-231, 48 h
Method in brief: (§1)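 Cells (5000–10,000/well) preincubated 24 h at 37 °C, 5% CO2; MCF10A kept in mammary epithelial basal medium with MEGM supplements. Seven concentrations from 2–10-fold serial dilutions, with ≤0.1% DMSO vehicle control, were given for 48 h. Cells were TCA-fixed (10% final), then stained with 0.4% SRB. Dye was solubilized in 10 mM Tris base and read at 515–564 nm. GI50 came from variable-slope sigmoidal fits, triplicates, ≥2 experiments.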

MCF7 [2] = assay: Antiproliferative activity against human p53+/- MCF7 cells after 48 hrs by SRB assay; assay type: functional; settings: MCF7, 48 h; method in brief: as §1
[3] = Antiproliferative activity against human MCF10A cells after 48 hrs by SRB assay; assay type: cell-based, MCF-10A; method in brief: as §1
MDA-MB-231 [4] = assay: Ratio of compound GI50 to cisplatin GI50 for human p53, pRB mutant and estrogen receptor deficient MDA-MB-231 cells after 48 hrs by SRB assay; assay type: functional
MCF7 [5] = assay: Ratio of compound GI50 to cisplatin GI50 for human p53+/- MCF7 cells after 48 hrs by SRB assay; assay type: functional
MCF7 [6] = assay: Ratio of GI50 for human MCF10A cells to GI50 for human p53+/- MCF7 cells
MDA-MB-231 [7] = assay: Ratio of GI50 for human MCF10A cells to GI50 for human p53, pRB mutant and estrogen receptor deficient MDA-MB-231 cells

| Structure (SMILES) | GI50 (MDA-MB-231 [1]) [µM] | GI50 (MCF7 [2]) [µM] | GI50 at 48 h [3] [µM] | RatioGI50 (MDA-MB-231 [4]) | RatioGI50 (MCF7 [5]) | RatioGI50 (MCF7 [6]) | RatioGI50 (MDA-MB-231 [7]) |
| --- | --- | --- | --- | --- | --- | --- | --- |
| Clc1ccc2c(NCCCN3CCCC3)ccnc2c1 | 29.8 | 21.4 | 45.8 |  |  |  |  |
| Clc1ccc2c(NCCCN3CCOCC3)ccnc2c1 | 40.2 | 17.2 | 86.5 |  |  |  |  |
| CN1CCN(CCCNc2ccnc3cc(Cl)ccc23)CC1 | 19.1 | 17.1 | 16.7 |  |  |  |  |
| Clc1ccc2c(NCCCN3CCN(c4ccccc4)CC3)ccnc2c1 | 15.9 | 12.8 | 12.6 |  |  |  |  |
| Clc1ccc2c(NCCCN3CCN(c4ccnc5cc(Cl)ccc45)CC3)ccnc2c1 | 7.52 | 5.42 | 8.72 |  |  |  |  |
| FC(F)(F)c1ccc2c(N3CCN(CCCNc4ccnc5cc(Cl)ccc45)CC3)ccnc2c1 | 6.33 | 4.99 | 12.9 | 3.7 | 5.16 | 2.58 | 2.03 |
| O=C1C(=O)N(CCCNc2ccnc3cc(Cl)ccc23)c2ccccc21 | 47.6 | 23.5 | 35.9 |  |  |  |  |
| O=C1C(=O)N(CCCNc2ccnc3cc(Cl)ccc23)c2cccc(Cl)c21 | 55.6 | 46.7 | 84.8 |  |  |  |  |
| O=C1C(=O)N(CCCNc2ccnc3cc(Cl)ccc23)c2cccc(Br)c21 | 16.8 | 6.57 | 20.8 |  |  |  |  |
| O=C1C(=O)N(CCCNc2ccnc3cc(Cl)ccc23)c2cc(Cl)ccc21 | 15.8 | 7.36 | 6.88 |  |  |  |  |
| O=C1C(=O)N(CCCNc2ccnc3cc(Cl)ccc23)c2cc(Br)ccc21 | 35 | 16.6 | 19.9 |  |  |  |  |
| FC(F)(F)c1ccc2c(NCCCN3CCCC3)ccnc2c1 | 70.4 | 36.8 | 58.6 |  |  |  |  |
| FC(F)(F)c1ccc2c(NCCCN3CCCCC3)ccnc2c1 | 38.6 | 32.6 | 48.8 |  |  |  |  |
| FC(F)(F)c1ccc2c(NCCCN3CCOCC3)ccnc2c1 | 79.8 | 38.8 | 26.5 |  |  |  |  |
| CN1CCN(CCCNc2ccnc3cc(C(F)(F)F)ccc23)CC1 | 43.3 | 30.8 | 51.7 |  |  |  |  |
| FC(F)(F)c1ccc2c(NCCCN3CCN(c4ccccc4)CC3)ccnc2c1 | 9.9 | 8.75 | 19.8 |  |  |  |  |
| FC(F)(F)c1ccc2c(NCCCN3CCN(c4ccnc5cc(Cl)ccc45)CC3)ccnc2c1 | 4.31 | 4.6 | 8.84 |  |  | 1.92 | 2.05 |
| FC(F)(F)c1ccc2c(NCCCN3CCN(c4ccnc5cc(C(F)(F)F)ccc45)CC3)ccnc2c1 | 25.7 | 17.2 | 30 |  |  |  |  |
| O=C1C(=O)N(CCCNc2ccnc3cc(C(F)(F)F)ccc23)c2ccccc21 | 54.1 | 45.3 | 46.8 |  |  |  |  |
| O=C1C(=O)N(CCCNc2ccnc3cc(C(F)(F)F)ccc23)c2cccc(Cl)c21 | 50.2 | 18.8 | 20.2 |  |  |  |  |
| O=C1C(=O)N(CCCNc2ccnc3cc(C(F)(F)F)ccc23)c2cccc(Br)c21 | 49.4 | 34.4 | 33.7 |  |  |  |  |
| O=C1C(=O)N(CCCNc2ccnc3cc(C(F)(F)F)ccc23)c2cc(Cl)ccc21 | 17.4 | 14.3 | 25.2 |  |  |  |  |
| O=C1C(=O)N(CCCNc2ccnc3cc(C(F)(F)F)ccc23)c2cc(Br)ccc21 | 18.9 | 7.98 | 14.6 |  |  |  |  |
| CCN(CC)CCCNc1ccnc2cc(Cl)ccc12 | 27.8 | 17.9 | 65.3 |  |  |  |  |
| Clc1ccc2c(NCCCN3CCCCC3)ccnc2c1 | 38 | 17.7 | 47.8 |  |  |  |  |
| CCN(CC)CCCNc1ccnc2cc(C(F)(F)F)ccc12 | 57.1 | 20.6 | 45.8 |  |  |  |  |
| CCN(CC)CCCC(C)Nc1ccnc2cc(Cl)ccc12 (stereo not given) [CHLOROQUINE] |  |  | 81.3 |  |  |  |  |
